T cruzi inh – T. cruzi replication inhibition | T. cruzi beta-gal in NIH3T3, luminescence, 90 h | inhibition, % (no concentration beside the values) | 300,000 compounds, 1.4% hits | AID 1885;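 active = mean inhibition across valid replicates above about 55%, limit read from the data; inconclusive = mean below that limit but half or more replicates reach it; inactive = mean below it, under half of replicates reach it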;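 also: signal also drops with host cell toxicity which is not excluded here; 0% = plate median of DMSO wells and 100% = zero luminescence signal; higher percent means less beta-gal luminescence so fewer parasites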
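Assay system: NIH/3T3 fibroblasts plus reporter T. cruzi. Amount: NIH/3T3 cells, 5,000 per well. Buffer or medium: DMEM, 2% fetal bovine serum. Doses: compound pinned at 50 nL/well, DMSO. Schedule: ≥90 h infection period, 3 h prior cell attachment. Signal: luminescent β-galactosidase signal after 60 min lysis. Read-out: parasite load inhibition, %.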
SKKanGAS inh – SKKanGAS growth inhibition | inhibition, % at 7.5 µM | AID 1662 | 300,000 compounds, 1.3% hits | S. pyogenes SKKanGAS, kanamycin growth, BacTiter-Glo, 6 h;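 active = mean replicate score, as percent of positive control median, at least 50; inconclusive = mean below 50 but one replicate at or above 50; inactive = mean and every replicate below 50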;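 also: strain carries kanamycin resistance gene driven by streptokinase promoter and grows in 40 µg/ml kanamycin; loss of luminescence reflects streptokinase promoter inhibition or plain growth inhibition; 0% = median of DMSO wells and 100% = positive control at its reference dose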
L major viab – Leishmania major promastigote growth inhibition; Leishmania major promastigotes, resazurin fluorescence viability; inhibition, % at 10 µM; 200,000 compounds, 9% hits; in the data active = inhibition above about 50%;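 also: promastigotes grown with compound for 44 hours at 28 °C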
Beta cell apopt – blocks beta cell apoptosis; INS-1E cytokine-induced death, ATP luminescence, 48 h; percent of positive-control rescue, neutral wells zero; protection from apoptosis, % (concentration not given with the values); 300,000 compounds, 0.8% hits;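 active = Every replicate reaches about 75%, or at least half do and their mean reaches it too, limit read from the data; inconclusive = At least half of replicates reach the limit but their mean does not; inactive = Under half of replicates reach the limit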;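 also: 0% = cytokine-treated negative control wells and 100% = positive control rescue; higher means more ATP so stronger rescue from cytokine killing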
Mdm2-MdmX inh – inhibitors of human Mdm2/MdmX interaction | O15151+Q00987 | SaOS-2 split-luciferase Mdm2/MdmX complementation, luminescence | inhibition, % at 8 µM | 330,000 compounds, 3% hits | AID 485346;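 active = inhibition of at least 50% at 8 µM in the primary screen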
Target sequence (O15151 whole entry, looked up): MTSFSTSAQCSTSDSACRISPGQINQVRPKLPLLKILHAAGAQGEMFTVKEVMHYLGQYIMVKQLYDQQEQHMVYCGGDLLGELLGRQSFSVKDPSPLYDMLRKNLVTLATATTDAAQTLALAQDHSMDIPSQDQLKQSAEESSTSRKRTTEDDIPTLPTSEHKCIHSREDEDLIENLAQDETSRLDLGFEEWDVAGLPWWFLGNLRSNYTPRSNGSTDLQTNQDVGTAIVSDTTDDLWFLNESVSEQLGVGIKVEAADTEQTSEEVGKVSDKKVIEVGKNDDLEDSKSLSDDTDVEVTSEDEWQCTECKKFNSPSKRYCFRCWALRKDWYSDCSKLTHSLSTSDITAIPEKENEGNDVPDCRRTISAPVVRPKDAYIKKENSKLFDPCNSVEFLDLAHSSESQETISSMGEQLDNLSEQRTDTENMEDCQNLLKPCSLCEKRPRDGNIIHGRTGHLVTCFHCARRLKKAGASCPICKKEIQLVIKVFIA
Target sequence (Q00987 whole entry, looked up): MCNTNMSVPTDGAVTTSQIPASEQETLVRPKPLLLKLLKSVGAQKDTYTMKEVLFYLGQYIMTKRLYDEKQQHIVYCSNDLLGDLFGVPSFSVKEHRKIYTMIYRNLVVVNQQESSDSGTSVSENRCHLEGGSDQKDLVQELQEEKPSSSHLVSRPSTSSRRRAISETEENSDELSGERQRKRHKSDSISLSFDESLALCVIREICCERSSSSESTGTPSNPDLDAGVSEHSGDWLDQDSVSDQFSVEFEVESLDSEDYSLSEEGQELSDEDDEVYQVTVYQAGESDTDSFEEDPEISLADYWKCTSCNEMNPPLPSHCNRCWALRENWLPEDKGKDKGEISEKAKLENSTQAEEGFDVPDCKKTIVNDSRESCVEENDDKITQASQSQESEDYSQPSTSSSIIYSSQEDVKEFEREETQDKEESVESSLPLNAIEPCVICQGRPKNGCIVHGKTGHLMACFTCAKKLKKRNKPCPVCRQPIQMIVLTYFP
CSC inhib – cancer stem cell inhibition; cancer stem cell-like cells viability, luminescence; inhibition, % at 7.5 µM; 300,000 compounds, 1.1% hits; AID 2717; in the data active = inhibition above about 75%; inconclusive = no clear call, values can overlap the other calls; tested in HMLE shEcad cells
Starred values were filed as active, the others as inactive; ? = inconclusive; . = no result given; + = active, no number. In the library only some 9.4% were active in any assay of this set; here they are far more common.

SMILES	T cruzi inh	SKKanGAS inh	L major viab	Beta cell apopt	Mdm2-MdmX inh	CSC inhib
CC12CC3CC(C)(C1)CC(NCc1ccncc1)(C3)C2	.	.	82.5*	-6.4	15.3	-11.0
O=C(NCC(=O)N(Cc1ccccc1)C(C(=O)NCC1CCCO1)c1ccccc1)c1ccco1 (stereo unspecified)	-0.1	-4.1	.	-7.9	-8.1	-15.8
O=C(CN1CCN(S(=O)(=O)c2ccc(Br)cc2)CC1)N/N=C/c1ccncc1	-10.1	1.4	.	-4.8	-26.4	27.4
COCCCNC(=O)c1ccccc1N(Cc1ccccc1)S(=O)(=O)c1ccccc1	14.3	-11.6	.	1.0	22.6	-19.6
CCN1CCN(c2ccc(S(=O)(=O)N3CCOCC3)cc2NC(=O)CCOc2ccccc2)CC1	55.8*	-2.0	.	-4.8	14.2	-4.5
CCCCn1c(N)c(N(CCC(C)C)C(=O)C2CCN(C(=O)c3ccccc3C)CC2)c(=O)[nH]c1=O	3.1	-3.4	.	-3.2	-19.5	.
CC(C)CNC(=O)c1ccc(Cl)c(N)c1	-3.4	3.9	21.8	-6.9	8.2	-10.6
Cc1ccc(NC(=O)C(NC2CCCc3ccccc32)c2ccccc2)c([N+](=O)[O-])c1 (stereo unspecified)	11.2	6.0	89.3*	1.7	12.3	31.0
NC(=O)[C@H]1CC2(CC(c3cccc(NC(=O)COc4ccc(Cl)cc4)c3)=NO2)CN1C(=O)Cc1ccc([N+](=O)[O-])cc1 (stereo partly specified)	18.6	33.9	.	9.5	41.6	4.4
C=C(C)COc1ccc(-c2ncncc2-c2ccccc2OC)c(O)c1	66.0*	7.7	.	-4.0	5.0	18.2
O=C(O)c1cccc2c1C(=O)c1ccc(Cl)cc1S2(=O)=O	.	.	.	1.5	0.5	1.1
CCOC(=O)/C(C(N)=NCC(C)C)=C(/O)c1ccccc1	-2.8	2.1	23.4	.	-20.6	17.0
CCN1C(=O)/C(=C/C=C2/Sc3ccc4ccccc4c3N2CCO)SC1=S	-4.3	9.4	65.1*	9.4	14.1	-8.9
CSc1ccc(S(=O)(=O)N2CCN(Cc3ccc4c(c3)OCO4)CC2)cc1	-6.4	6.8	82.4*	-5.8	-6.3	17.5
C=C[C@@H]1c2ccccc2N(S(=O)(=O)c2ccc(C)cc2)[C@H](c2ccc(OC(C)=O)cc2)C1(C#N)C#N	.	.	.	2.0	45.8	?
Cc1nc2ccccc2c(=O)n1/N=C/c1ccccc1OC(F)F	-6.4	-6.9	.	1.4	-5.7	-11.2
Cc1cc(C)c2nc(C(F)(F)F)nc(NCCCN3CCOCC3)c2c1	45.3	-5.0	95.2*	-4.7	26.3	2.7
O=C(O)CSc1nc2sc3c(c2c(=O)n1-c1ccccc1)CCC3	0.0	0.3	.	-1.7	8.7	-10.2
COc1cc(S(=O)(=O)N2CCCCCC2)c(OC)cc1Br	12.5	-6.6	14.7	-13.6	11.3	78.6*
Cc1ccc(Cn2nnc3c(=O)[nH]c(C4CCN(S(=O)(=O)c5ccccc5F)CC4)nc32)cc1	4.4	18.3	.	-7.3	13.0	28.4
NC(=O)c1ccsc1NC(=O)CSc1ccccc1F	-7.1	1.0	10.4	-13.1	-19.0	-6.0
CC1CC/C(=C\c2ccc3c(c2)OCO3)C(=O)/C1=C/c1ccc2c(c1)OCO2 (stereo unspecified)	29.0	-0.4	45.0	4.6	25.6	80.6*
Nc1ccc(N2CCN(c3ccc(Cl)c(Cl)c3)CC2)cc1	-21.7	3.5	98.5*	11.2	7.2	92.4*
Cc1ccccc1CN(C)CC(=O)Nc1ccccc1-c1ccccc1	19.0	53.4*	11.6	-1.9	-13.9	59.9
COC(=O)C1CCN(C(=O)c2cc(-c3ccco3)nc3ccccc23)CC1	.	.	.	-1.3	11.0	-7.7
SMILES	T cruzi inh	SKKanGAS inh	L major viab	Beta cell apopt	Mdm2-MdmX inh	CSC inhib
Cc1ccc(-c2csc3ncn(CC#N)c(=O)c23)cc1C	-2.2	52.2*	.	-2.3	5.1	5.8
N#C/C(=C/c1ccc(N2CCCCCC2)o1)c1ccc(F)cc1	58.1*	64.7*	26.9	35.9	46.6	-10.2
Cc1cc(NC(=O)CCN2CCC(C(N)=O)CC2)ccc1Br	-7.5	-5.2	81.8*	-2.6	2.9	-22.4
CC1CCN(CCOc2ccccc2-c2ccccc2)CC1	-12.0	-7.7	20.5	.	16.4	.
Cc1nnc(SCC(=O)Nc2ccccc2NC(=O)CSc2nnc(C)s2)s1	-3.7	1.5	-5.5	-0.6	5.4	-4.1
CC1CCCN(C2=C(NS(=O)(=O)c3ccc(Cl)cc3)C(=O)c3ccccc3C2=O)C1 (stereo unspecified)	9.8	30.7	56.2*	22.8	3.7	.
COc1cccc(C(=O)COC(=O)c2ccc(NC(C)=O)cc2)c1	-2.3	-3.7	80.6*	-10.1	19.4	-5.3
Cc1ccc(Cc2cnc(NC(=O)c3ccco3)s2)cc1	-12.7	27.6	-11.4	0.2	-97.3	50.2
CCCN(C(=O)Cc1coc2cc(OC)ccc12)C1CCS(=O)(=O)C1 (stereo unspecified)	.	.	.	-9.3	14.7	-9.2
CC(=O)c1cccc(S(=O)(=O)NCC2CCCCC2)c1	-22.4	-1.3	-5.0	2.0	-6.5	25.2
Nc1nc(Nc2cccc(Cl)c2)nc(NCc2ccco2)c1[N+](=O)[O-]	25.5	74.7*	.	-3.7	29.6	70.8
O=C(O)C[C@H]1c2cc(C(F)(F)F)ccc2S(=O)(=O)N1C1CCN(Cc2ccccc2)CC1	-18.0	0.2	.	0.7	8.4	-8.2
Oc1ccc(Br)cc1/C=N/Nc1nc(N2CCCCC2)nc(N2CCOCC2)n1	74.0*	?	91.3*	6.5	36.6	1.7
CCOc1ccc(OCC)c(NC(=O)CCCN2C(=S)NC(C)(C)CC2C)c1 (stereo unspecified)	-27.8	3.5	2.9	-3.7	15.0	9.9
COc1cccc2sc(N(CCN(C)C)C(=O)c3ccc4c(c3)CCCC4)nc12	4.2	0.7	.	4.8	13.2	-0.9
Cc1[nH]n(-c2ccccc2)c(=O)c1C=Nc1cnc2ccccc2c1	-8.2	-0.9	-2.4	0.0	6.6	-6.5
CCOCCCNC(=O)/C(C#N)=C/c1ccc([N+](=O)[O-])o1	74.3*	3.8	100.7*	1.6	21.4	+
CC(=O)c1cc(C)ccc1OC(=O)CN1C(=O)c2ccccc2C1=O	-2.0	-1.8	.	3.4	-1.4	-9.0
CNC(=O)NC(=O)C(NC1CCCc2ccccc21)c1ccccc1 (stereo unspecified)	5.5	4.2	.	-2.4	-0.9	-2.3
O=C(Nc1ccc(S(=O)(=O)NC2=NCCCCC2)cc1)c1ccc([N+](=O)[O-])s1	64.9*	23.3	.	53.8	28.5	54.9
COc1ccc(N(C(=O)c2ccc(Cl)cc2)C2=CC3CCC(C2)N3C)cc1 (stereo unspecified)	3.7	-0.1	78.5*	-0.9	5.7	.

Screens as filed in PubChem.
